Assay results published in the EternaBench riboswitch data.

Test system: MS2 coat protein
Assay: apparent Kd, MS2 coat protein; higher = weaker binding; RNA-MaP array; FMN 200 µM where present
How it was run: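 Stalled E. coli RNA polymerase transcribed the designs on Illumina sequencing-chip clusters. SNAP-549-labelled MS2 coat protein was titrated from 0.7 or 1.5 nM, doubling to 3 µM, without and then with constant ligand, in 100 mM Tris-HCl pH 7.5, 80 mM KCl, 4 mM MgCl2, BSA, DTT, yeast tRNA and Tween-20. Per-cluster binding curves were fitted to green signal normalised to red-channel RNA signal and control-cluster median Fmax. The apparent Kd is the median of the filtered fits.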

[1] = designed as: OFF switch for flavin mononucleotide, no ligand
[2] = ligand present: flavin mononucleotide, designed as: OFF switch for flavin mononucleotide
[3] = designed as: ON switch for flavin mononucleotide, no ligand
[4] = ligand present: flavin mononucleotide, designed as: ON switch for flavin mononucleotide

Row | Sequence | apparent Kd [1] [µM] | apparent Kd [2] [µM] | apparent Kd [3] [µM] | apparent Kd [4] [µM]
1 | CAGGUAGACUGAGGAUAUACAAUAAACAGCUAGUCUAUCUAGCUGCUCACAUGAGGAUCACCCAUGUAGAAGGCAGUCUGCCUG | 0.0187 | 0.0451 |  | 
2 | AUUAUUAUAUUAUACAUGAGGAUCACCCAUGUUAUAAGUCAUGAGGAUAUGGUUAUGUAGAUUUGCCAGAAGGCAUUUAACUUA |  |  | 0.0149 | 0.00991
3 | ACAACAAAGUGAGGAUAUACAUAAUUCAUAACUGUAGAAGGCACAAACCUCAAUACAUGAGGAUCACCCAUGUUAUAUAUCUAA | 0.0348 | 0.0385 |  | 
4 | CGACAGCACACAGGAUAUCCUCGACUUUGUCGAGGAGAAGGGUGUAAACAUGAGGAUCACCCAUGUAUGCUGUCGAAAUUUAAU |  |  | 0.308 | 0.0307
5 | UGAUAGGACAGAGGAUAUACGUGCUGGUGAUACUAGCAAAGUAUCGUGACAUGAGGAUCACCCAUGUAGAAGGCUGUCCUAUCU | 0.0811 | 0.0273 |  | 
6 | AAUAGAAAGAUUAAUAUGAUUACAUGAGGAUCACCCAUGUAUAAGGAUAUCGACGUCAAUGACGUCGAGAAGGUAUACAUAAUA | 0.0157 | 0.034 |  | 
7 | CGGGAUCCGAAGGGCGAAAGCCCACAUGAGGAUCACCCAUGUAGAAGGCGGGCCGCAACGCGGCCCGAGGAUAUACAGGAUCCA | 0.0179 | 0.037 |  | 
8 | UUAUUACAUGAGGAUCACCCAUGUUUAGUGGUGACAGGAUAUACGAAAAAAAAAAAAAAAGUAGAAGGGUCUUAUU |  |  | 0.503 | 0.742
9 | AGCACGAGAGGUGCUGUCUAACCACAUGAGGAUCACCCAUGUAAGGAUAUCGCGGCUAUCGGCAUCGAGAAGGUACAGGGAGCA | 0.0112 | 0.0216 |  | 
10 | CCUCAGGCGGAGGAUAUCUAACAACAAUAACAAAGAGAAGGCCGCACAUGAGGAUCACCCAUGUGUAUGGGCCG | 0.0124 | 0.0228 |  | 
11 | GCGGAGAUACAGAAGGGAUAAGCCCUGGGCUAAUCAGGAUAUGUACGACGCAUCGUACAUGAGGAUCACCCAUGUAGCCGCUUG |  |  | 0.483 | 0.0856
12 | UUUUAGUGAGGAUAUGUGGCUUCGAUCGUGAGAUCGAGGCUACAGAAGGCACAUGAGGAUCACCCAUGUUCCUU | 0.0145 | 0.0467 |  | 
13 | GCAGCACUCAUUAACAUGAGGAUCACCCAUGUCAAAAGACAUGAGGAUAUGCAUCUGAAGAAGAUGCAGAAGGCAUUGUGCUGC |  |  | 0.555 | 0.0256
14 | GGUACUCAAAGAGUACUUGGUCGAACAUGAGGAUCACCCAUGUAGGAUAUGUAAAGCAAGAAGUAACAGAAGGACAUGUGCAGC | 0.0131 | 0.0171 |  | 
15 | CUAAAACAUGAGGAUCACCCAUGUCAACAAAGUCGAGGAUAUGGGCAAAUAAAAUAAGAACCAGAAGGCGAAUAAC |  |  | 0.409 | 0.0362
16 | UGUCGGAGCAGAGGAUAUUACAUGAGGAUCACCCAUGUAUGAACCAAUAGCUGCAAACAGCAAUGUAAGAAGGCUGCUCCGACA | 0.0124 | 0.162 |  | 
17 | CCAGAUUUCACAGGAUAUAUUGAUGACAUGAGGAUCACCCAUGUACCGGCAGUAGAAGGGUGAACGCUCGUGACCACGUGCGUG |  |  | 0.253 | 0.134
18 | AUCUUGCGAGGAUAUACUUACUUUUUUUUAUUUGGUUGCGAACAUGAGGAUCACCCAUGUAGAAGGUGCAUAAC | 0.026 | 0.0241 |  | 
19 | UUACAGUGCGGGUAGGAUAUGUAGGGUGGUACAUGAGGAUCACCCAUGUAUCCACCCUUCUACCGGCAGAAGGGCCUGUCACUGC |  |  | 0.017 | 0.0135
20 | CCUGUUUGAUUCCUCUUAUACAUGAGGAUCACCCAUGUUAUCGAGGAUAUGCAUUAGAGUGUUUAGCAGAAGGCGAUGUAAUUG | 0.00612 | 0.0175 |  | 
21 | GGUCUACAUGAGGAUCACCCAUGUAAGGAUAUCGUCACUGGAGCUUCGGCUCCAGUGACGAGAAGGUACGUAAU | 0.0317 | 0.0337 |  | 
22 | AAAAGUUGGUAAGGAUAUCCCACAUUAUUCUGACCCGUGCAAGCUACAUGAGGAUCACCCAUGUGGGAGAAGGUGCGUUAAAGA | 0.0547 | 0.0646 |  | 
23 | GUGUACAGAGGAUAUGCACGAGUAGUUACGAAAGUAACUACACAUGAGGAUCACCCAUGUAGAAGGCUGUACAC | 0.0132 | 0.0169 |  | 
24 | GGAGAUUACUCAGGAUAUCGCUAGACCGACAUGAGGAUCACCCAUGUGGGUGACGCGGUGGGCUACGAGAAGGGAGAAGUGCCC | 0.0115 | 0.0117 |  | 
25 | GCACAUGAUACAGGAUAUGUUUUGGAUUUUAUAUGCAGUUAUAAUUUUUUGACAGAAGGGUAUACAUGAGGAUCACCCAUGUGC | 0.161 | 0.075 |  | 
26 | CGCACUGAUAGAGGAUAUGUUUUACAUGAGGAUCACCCAUGUGUACAAGGAUUAAUAUAUAAGUAACAGAAGGCUAUUUGUGCG | 0.00655 | 0.00585 |  | 
27 | AUUGUGUGAGGAUAUUAGCAGUAGACGAAUGGAGUCGUGGCUGAGAAGGCACAUGAGGAUCACCCAUGUUCCUU |  | 0.0883 |  | 
28 | AGAUAGUGGUGAGGAUAUCAGAAUAGAAAGAAAUGAGAAGGCGCACAUGAGGAUCACCCAUGUGAGGUCUUGAGACUACAUGGU | 0.02 | 0.0221 |  | 
